Data as given in paper PMC7427514 (Chem, 2020).

Legend:
[1] = tested on: 3DIV hippocampal mouse neurons; experiment: Ca2+ influx assay upon GABA application in immature; type: cell-based; settings: for Ca2+ influx upon GABA application: 10, 100 μM, GABA 100 μM, compared with DMSO-treated controls; for cell viability (fluorescence level upon KCl application): KCl 90 mM, 3DIV neurons
[2] = tested on: GABAA receptors; experiment: Voltage-clamp recordings of GABA-evoked currents in neuronal cultures; type: cell-based; settings: 10 μM bath application; 12–20 DIV hippocampal mouse neurons
Outline: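 Cultured hippocampal mouse neurons at DIV12–20 were voltage-clamped at 22–24°C in extracellular solution. GABA-evoked currents (average of five sweeps) were recorded before and after bath application of test compound (10 μM). Cells with access resistance >25 MΩ or with >20% variation in GABA-current peak were excluded. Signals were sampled at 20 kHz and low-pass filtered at 10 kHz.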

[3] = target: T1, NKCC2 (Homo sapiens, UniProt Q13621); experiment: Cl− influx assay in NKCC2-transfected HEK293 cells; type: cell-based; settings: HEK293, read-out: NKCC2 inhibition
T1 sequence (Q13621 1-1099): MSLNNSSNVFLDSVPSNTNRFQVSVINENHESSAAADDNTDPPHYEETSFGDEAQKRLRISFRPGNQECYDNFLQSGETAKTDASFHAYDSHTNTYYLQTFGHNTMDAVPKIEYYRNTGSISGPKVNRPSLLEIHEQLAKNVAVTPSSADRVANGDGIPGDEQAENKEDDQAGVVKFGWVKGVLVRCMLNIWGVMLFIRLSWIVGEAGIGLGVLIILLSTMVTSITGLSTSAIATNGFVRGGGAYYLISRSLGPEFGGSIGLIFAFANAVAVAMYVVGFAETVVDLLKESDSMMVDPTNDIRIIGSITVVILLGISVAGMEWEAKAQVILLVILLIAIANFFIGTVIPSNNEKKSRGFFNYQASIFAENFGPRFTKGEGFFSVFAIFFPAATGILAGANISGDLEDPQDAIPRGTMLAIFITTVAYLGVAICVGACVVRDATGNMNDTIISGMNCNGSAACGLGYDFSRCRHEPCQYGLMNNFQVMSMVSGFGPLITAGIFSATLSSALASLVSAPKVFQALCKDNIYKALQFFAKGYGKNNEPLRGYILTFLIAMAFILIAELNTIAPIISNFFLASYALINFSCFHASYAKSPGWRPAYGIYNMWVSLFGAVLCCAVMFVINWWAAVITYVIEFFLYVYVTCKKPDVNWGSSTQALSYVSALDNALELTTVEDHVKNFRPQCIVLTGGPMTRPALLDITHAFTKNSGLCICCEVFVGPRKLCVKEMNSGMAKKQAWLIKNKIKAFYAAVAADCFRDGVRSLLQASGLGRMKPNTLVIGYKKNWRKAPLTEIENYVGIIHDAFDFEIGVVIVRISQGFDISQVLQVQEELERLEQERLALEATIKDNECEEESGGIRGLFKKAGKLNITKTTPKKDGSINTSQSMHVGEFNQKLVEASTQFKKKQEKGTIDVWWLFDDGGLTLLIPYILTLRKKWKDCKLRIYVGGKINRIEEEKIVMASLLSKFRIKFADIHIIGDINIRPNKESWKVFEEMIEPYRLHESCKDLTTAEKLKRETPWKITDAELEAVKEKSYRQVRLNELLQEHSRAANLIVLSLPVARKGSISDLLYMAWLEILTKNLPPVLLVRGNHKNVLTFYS
Outline: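 HEK293 cells were co-transfected by lipofection with NKCC2 (in PRK5) or empty vector plus membrane-tagged Cl−-sensitive YFP, replated after 4 h, and assayed at 48 h. Test compound (10 or 100 μM) was applied for 30 min in Cl−-free hypotonic HEPES buffer, pH 7.4. Fluorescence (ex 485/em 535 nm) was read for 20 s baseline and 60 s after NaCl (74 mM final). Fluorescence decrease is expressed as % of DMSO control; four independent experiments, mean ± SEM.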

[4] = tested on: WT and Ts65Dn hippocampal neurons; experiment: MQAE Cl− imaging in neuronal cultures; type: cell-based, mouse; settings: 10 μM
Outline: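 Hippocampal neurons from P2 WT and Ts65Dn pups were cultured on poly-L-lysine coverslips in Neurobasal-A/B-27. At 15 DIV they were loaded with 5 mM MQAE plus test compound (10 μM) or DMSO for 30 min at 37°C. Coverslips were then perfused with extracellular solution (pH 7.4) containing compound for 5 min at 25°C and imaged by confocal microscopy.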

[5] = tested on: Ts65Dn mice and WT littermates; experiment: Diuresis analysis in Ts65Dn mice and WT littermates; type: in vivo, mouse; settings: 0.2 mg kg−1 IP; adult WT and Ts65Dn mice; relative to vehicle
Outline: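 Adult (P60–120) Ts65Dn mice and WT littermates of both sexes received one i.p. dose of vehicle or test compound at 0.2 mg/kg. The dose was given from a 1 mg/mL DMSO stock diluted in PBS to 0.02 mg/mL and injected at 10 μL/g. Urine volume was collected for 2 h, after which mice were returned to home cages.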

[6] = tested on: VPA mice and controls; experiment: Diuresis analysis in VPA mice and controls; type: in vivo, mouse; settings: 0.2 mg kg−1 IP; young adult control and VPA mice; relative to vehicle
Outline: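 VPA-model offspring were from C57BL/6J dams given 600 mg/kg VPA i.p. in PBS at gestational day 12.5; controls were included. Mice of both sexes received one i.p. dose of vehicle or test compound at 0.2 mg/kg, from a 1 mg/mL DMSO stock diluted in PBS to 0.02 mg/mL and injected at 10 μL/g. Urine volume was collected for 120 min.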

[7] = tested on: valproic acid (VPA) mouse model of ASD; experiment: Male-female interaction test in VPA mice; type: in vivo; settings: 0.2 mg kg−1 IP daily, chronic
Outline: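 Male VPA-model mice (6–8 weeks) and controls were dosed i.p. daily with vehicle or test compound at 0.2 mg/kg, with testing 1 h post-injection after at least 1 week of treatment. Each male was placed alone in a cage and habituated for 5 min. An unfamiliar C57BL/6J female was then introduced, and behavior was recorded for 5 min and scored blind.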

[8] = tested on: valproic acid (VPA) mouse model of ASD; experiment: Marble burying test in VPA mice; type: in vivo; settings: 0.2 mg kg−1 IP daily, chronic
Outline: (§1)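 Male VPA-model mice (prenatal VPA 600 mg/kg i.p. at gestational day 12.5) and controls, 6–8 weeks old, were randomized to vehicle (2% DMSO in saline) or test compound 0.2 mg/kg i.p. daily for 21–28 days. Tests started after 1 week of treatment, 1 h post-injection, and were video-scored manually by a blind operator.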

[9] = tested on: valproic acid (VPA) mouse model of ASD; experiment: Grooming test in VPA mice; type: in vivo; settings: 0.2 mg kg−1 IP daily, chronic
Outline: as §1

[10] = target: T2, KCC2 (Homo sapiens, UniProt Q9H2X9); experiment: Tl influx assay in KCC2-transfected HEK293 cells; type: cell-based; settings: 10 μM, versus control DMSO, mean ± SEM
T2 sequence (Q9H2X9 1-1139): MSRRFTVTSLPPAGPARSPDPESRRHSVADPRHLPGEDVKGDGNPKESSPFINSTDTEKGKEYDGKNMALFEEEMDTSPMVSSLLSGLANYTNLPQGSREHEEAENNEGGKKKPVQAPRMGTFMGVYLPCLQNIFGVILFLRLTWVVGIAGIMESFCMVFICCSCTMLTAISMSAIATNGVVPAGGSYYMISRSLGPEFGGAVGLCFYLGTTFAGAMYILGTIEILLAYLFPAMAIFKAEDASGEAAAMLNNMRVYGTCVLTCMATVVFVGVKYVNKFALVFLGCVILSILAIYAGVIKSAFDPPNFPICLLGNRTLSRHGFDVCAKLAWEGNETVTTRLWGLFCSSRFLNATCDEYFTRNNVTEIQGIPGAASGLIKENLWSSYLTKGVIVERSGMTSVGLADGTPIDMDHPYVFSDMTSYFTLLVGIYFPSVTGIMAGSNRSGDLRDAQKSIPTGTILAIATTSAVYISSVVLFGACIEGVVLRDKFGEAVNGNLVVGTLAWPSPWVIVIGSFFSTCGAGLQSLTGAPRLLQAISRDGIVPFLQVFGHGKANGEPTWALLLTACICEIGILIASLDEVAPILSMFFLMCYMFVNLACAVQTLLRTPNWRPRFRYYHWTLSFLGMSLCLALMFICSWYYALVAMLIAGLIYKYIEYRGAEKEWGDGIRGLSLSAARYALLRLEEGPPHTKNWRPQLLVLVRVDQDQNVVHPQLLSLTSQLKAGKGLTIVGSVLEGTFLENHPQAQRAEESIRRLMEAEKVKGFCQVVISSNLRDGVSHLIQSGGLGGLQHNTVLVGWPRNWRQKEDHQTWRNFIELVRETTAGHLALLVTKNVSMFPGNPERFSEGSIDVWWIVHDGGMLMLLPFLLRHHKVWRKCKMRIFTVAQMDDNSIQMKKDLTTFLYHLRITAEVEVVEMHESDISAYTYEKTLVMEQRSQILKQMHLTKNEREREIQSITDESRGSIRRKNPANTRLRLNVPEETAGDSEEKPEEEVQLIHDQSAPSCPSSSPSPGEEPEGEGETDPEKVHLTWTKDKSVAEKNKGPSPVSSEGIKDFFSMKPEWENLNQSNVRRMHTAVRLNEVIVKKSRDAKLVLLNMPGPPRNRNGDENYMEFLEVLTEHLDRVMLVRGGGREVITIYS
Outline: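 KCC2 (in PRK5)- or mock-transfected HEK293 cells were loaded for 1 h with Tl-sensitive dye (1:1,000) and probenecid (1:100) in Cl−-free hypotonic solution, washed, then treated with test compound with 100 μM ouabain. Fluorescence (ex 485/em 535 nm) was read for 20 s baseline, 20 s after TlSO4 (2 mM final), then 60 s after NaCl (74 mM final). Mock ΔF/F0 (last 10 s) was subtracted; fluorescence increase is expressed as % of DMSO control.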

Row | Structure (SMILES) | Ca2+ influx upon GABA application [1] | cell viability (fluorescence level upon KCl application) [1] | inhibitory activity on GABAA receptors (GABA-evoked currents) [2] | inhibition at 10 µM [3] | level of alleged NKCC1 inhibition in the Ca2+ influx assay compared with the Cl− influx assay ([1]; 10 and 100 μM) | [Cl−]i in wild-type (WT) neurons ([4]; 15 DIV WT neurons) | [Cl−]i in Ts65Dn neurons ([4]; mature (15 DIV) Ts65Dn neurons) | diuretic effect (urine volume for 2 h) [5] | diuretic effect (urine volume for 2 h) [6] | sociability during male-female interaction [7] | repetitive behaviors in the marble burying test [8] | repetitive behaviors in the grooming task [9] | KCC2 inhibition [10]
1 | NS(=O)(=O)c1cc(C(=O)O)c(NCc2ccco2)cc1Cl [furosemide] | significantly reduced | without affecting the cell viability | variable inhibitory activity | – | – | – | – | – | – | – | – | – | –
2 | CCCCNc1cc(C(=O)O)cc(S(N)(=O)=O)c1Oc1ccccc1 [bumetanide] | significantly reduced | without affecting the cell viability | this was not the case | 82.7 ± 20.4% | corresponded to the levels obtained for the Cl^− influx assay | without significantly affecting | restored aberrant [Cl^−]i to physiological levels | significantly increased the urine volume | significantly increased the urine volume | rescued poor sociability | significantly reduced repetitive behaviors | non-significant trend toward WT levels | –
3 | CCCC[C@]1(C2CCCC2)Cc2cc(OCC(=O)O)c(Cl)c(Cl)c2C1=O [DIOA, R-(+)-[(2-n-Butyl-6,7-dichloro-2-cyclopentyl-2,3-dihydro-1-oxo-1H-inden-5-yl)oxy]acetic acid] | – | – | – | – | – | – | – | – | – | – | – | – | 37.6 ± 6.7%
